Assay results: PubChem BioAssay
Results filed as inconclusive are left out.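 Rule for the calls, unless noted: active = viability increase at or above a cutoff of the median across tested compounds plus 3 SD (cut at about 8.5% in these data, passing the limit was not always enough); inconclusive = some gains above the cutoff, reason not given; inactive = the rest.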

What was measured:
[1] = S. cerevisiae growth inhibition in permissive medium (OD615), pilot counter-assay for S. cerevisiae lifespan shortening project, permissive growth control (AID 705;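 active = growth inhibition above 25% in both replicates, a cutoff set 3 SD above the mean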); conditions: OD615, 24 h, at 10 µM, stronger effect = higher value
Method in brief: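 Timing: 24 h exposure, 30 °C / Material: Saccharomyces cerevisiae strain carrying genetically modified DeaD replicative-lifespan system / Signal: OD at 615 nm / Compound: 10 µM single dose, 0.25% DMSO / Medium: SC raffinose/galactose permissive medium / Evaluation: reduction in yeast growth (OD615)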

[2] = S. cerevisiae growth inhibition in restrictive medium, OD615, pilot screen, restrictive growth control, yeast lifespan reduction project (AID 706;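 active = growth inhibition above a set limit, 3 SD over mean compound inhibition, in both replicates, cut at about 43% in these data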;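 note: modified DeaD lifespan yeast strain shifted to restrictive glucose medium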); conditions: OD615, 48 h, at 10 µM, stronger effect = higher value
Method in brief: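 System: Engineered S. cerevisiae DeaD strain | Detection: OD615 | Buffer or medium: CSMM-D glucose medium | Doses: 10 µM compound, 0.25% DMSO | Timing: 4 h pre-growth plus 48 h compound exposure, 30 °C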

[3] = doxorubicin toxicity protection in MRP-1 cells – H69AR cells, CellTiter-Glo, duplicate, MRP-1 activator project, pilot screen (AID 807); conditions: H69AR viability with doxorubicin, CellTiter-Glo luminescence; at 10 µM; stronger effect = higher value;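 note: compound pretreatment 18-22 h then 72 h combined with doxorubicin; 0% = doxorubicin alone and 100% = vehicle without doxorubicin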
[4] = viability of PTEN-null HCT116 cells – cell-based, HCT116 clonal line, CellTiter-Glo, pilot screen (AID 824;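 active = viability at or below 27.92% in each of two runs, the all-compound median minus 4 SD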;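 note: 0% = 20 µM Hyamine control and 100% = vehicle cell control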); conditions: HCT116 PTEN-deleted viability, 60 h, at 10 µM, stronger effect = lower value
[5] = RAM pathway blockade in budding yeast – dse1pr::URA3 reporter, 5-FOA selection, pilot screen (AID 869;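 active = inhibition over a set limit, the all-compound mean plus 3 SD, in both replicate runs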;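 note: 0% = DMSO wells with no growth and 100% = 10 µM 1-NA-PP1 with full growth; RAM network block rescues cells from 5-FOA so hits raise OD615 growth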); conditions: S. cerevisiae dse1pr::URA3 5-FOA growth, OD615, 2 d; at 10 µM; stronger effect = higher value; strain carries analog-sensitive mutant Cbk1 kinase
[6] = RAM signaling pathway blockade in yeast – S. cerevisiae, Pdr1DBD-CYC8 efflux-inhibited sensitized strain, primary screen (AID 1298;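 active = RAM network inhibition above 8.4% in each of two replicates, 3 SD over the compound average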;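 note: 0% = DMSO untreated cells without growth and 100% = 10 µM 1-NA-PP1 full growth; higher means more yeast growth rescued from 5-FOA killing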); conditions: S. cerevisiae cbk1-as DSE1-URA3 strain, 5-FOA growth OD615, 2 d; at 50 µM; stronger effect = higher value

CCNc1nc(-c2ccc(Cl)cc2)cs1
inactive: growth inhibition [1] 1.33% | growth inhibition [2] 0.05% | viability increase [3] -1.74% | viability [4] 84.4% | inhibition [5] -0.24% | RAM network inhibition [6] -0.26%

COc1ccc(OC)c(N(CC(=O)Nc2ccc3c(c2)OCO3)S(=O)(=O)c2ccccc2)c1
inactive: growth inhibition [1] -11.4% | growth inhibition [2] -2.2% | viability increase [3] -2.35% | viability [4] 67.9% | inhibition [5] 3.23% | RAM network inhibition [6] 9.99%

COC(=O)CNC(=O)Cn1cnc2sc(C)c(S(=O)(=O)N3CCC(C)CC3)c2c1=O
inactive: growth inhibition [1] -2.79% | growth inhibition [2] 12.7% | viability increase [3] -3.93% | viability [4] 99.2% | inhibition [5] 1.11% | RAM network inhibition [6] 0.37%

CS(=O)(=O)N(CC(=O)N1CCN(c2ccccc2F)CC1)c1cc(C(F)(F)F)ccc1Cl
inactive: growth inhibition [1] 1.93% | growth inhibition [2] 0.015% | viability increase [3] 0.43% | viability [4] 88.3% | inhibition [5] -0.485% | RAM network inhibition [6] 0.87%

O=c1c2cnn(-c3ccccc3)c2nc(-c2ccco2)n1-c1ccccc1
inactive: growth inhibition [1] -4.83% | growth inhibition [2] -7.2% | viability increase [3] -5.59% | viability [4] 55.4% | inhibition [5] 1.39% | RAM network inhibition [6] 8.81%

CCOc1ccccc1N(CC(=O)Nc1ccc2c(c1)OCO2)S(C)(=O)=O
inactive: growth inhibition [1] -8.59% | growth inhibition [2] -22.3% | viability increase [3] -0.96% | viability [4] 100% | inhibition [5] 1.7% | RAM network inhibition [6] -0.87%

O=C(CCCSc1nc2ccccc2s1)NCc1ccco1
inactive: growth inhibition [1] 1.82% | growth inhibition [2] -1.56% | viability increase [3] -2.85% | viability [4] 86.3% | inhibition [5] 1.28% | RAM network inhibition [6] -0.82%

O=C(CCCC(=O)N1CCCc2ccccc21)N1CCCc2ccccc21
inactive: growth inhibition [1] -8.11% | growth inhibition [2] -5.5% | viability increase [3] -4.74% | viability [4] 95.3% | inhibition [5] 2.04% | RAM network inhibition [6] 1.5%

O=C1C=C(NCc2ccco2)CC(c2ccc(Cl)cc2)C1 (stereo not given)
inactive: growth inhibition [1] -7.5% | growth inhibition [2] -22.3% | viability increase [3] -2.53% | viability [4] 66.6% | inhibition [5] 1.2% | RAM network inhibition [6] 3.64%

COC(=O)c1c(NC(=O)Cc2cccs2)sc(C)c1C
inactive: growth inhibition [1] 2.9% | growth inhibition [2] 6.72% | viability increase [3] -4.9% | viability [4] 87% | inhibition [5] 1.54% | RAM network inhibition [6] 9.13%

c1ccc(CSc2nnc3c(n2)OC(c2ccco2)Nc2ccccc2-3)cc1 (stereo not given)
inactive: growth inhibition [1] -10.6% | growth inhibition [2] 2.27% | viability increase [3] -4.19% | viability [4] 88.8% | inhibition [5] 0.38% | RAM network inhibition [6] 7.16%

COCCCNC(=O)c1cn(C)c(=O)c2cc(OC)c(OC)cc12
inactive: growth inhibition [1] -8.69% | growth inhibition [2] -8.96% | viability increase [3] -2.69% | viability [4] 103% | inhibition [5] 1.8% | RAM network inhibition [6] 0.56%

CCOC(=O)N1CCN(C(=O)CN(c2ccc(Cl)c(C(F)(F)F)c2)S(C)(=O)=O)CC1
inactive: growth inhibition [1] -5.69% | growth inhibition [2] -17.2% | viability increase [3] -4.27% | viability [4] 90.3% | inhibition [5] -0.06% | RAM network inhibition [6] 3.68%

Cc1ccc(N(CC(=O)Nc2ccc(S(=O)(=O)N3CCOCC3)cc2)S(C)(=O)=O)cc1C
inactive: growth inhibition [1] -6.29% | growth inhibition [2] -5.42% | viability increase [3] -4.96% | viability [4] 84.2% | inhibition [5] 0.84% | RAM network inhibition [6] 2.67%

CCOC(=O)N1CCN(C(=O)CN(C2CCCCC2)S(=O)(=O)c2ccc(C)cc2)CC1
inactive: growth inhibition [1] -13.9% | growth inhibition [2] -3.6% | viability increase [3] -4.47% | viability [4] 97.3% | inhibition [5] 1.92% | RAM network inhibition [6] -1.07%

O=C(c1ccco1)N1CCCC(c2nc(-c3ccc(S(=O)(=O)NCc4ccccc4)cc3)no2)C1 (stereo not given)
inactive: growth inhibition [1] -8.47% | growth inhibition [2] -27.3% | viability increase [3] -2.74% | viability [4] 47.4% | inhibition [5] 1.58% | RAM network inhibition [6] 3.3%

Cc1cc(C(=O)N2CCN(c3ccccn3)CC2)c(C)o1
inactive: growth inhibition [1] 9.65% | growth inhibition [2] -7.73% | viability increase [3] -5.92% | viability [4] 96.3% | inhibition [5] 0.945% | RAM network inhibition [6] 4.2%

O=C(CSc1nc2c(c(=O)n1-c1ccc(Cl)cc1)SCC2)N1CCCC1
inactive: growth inhibition [1] 1.32% | growth inhibition [2] 24.2% | viability increase [3] -4.23% | viability [4] 101% | inhibition [5] 1.31% | RAM network inhibition [6] 0.57%

Cc1cc(OCCCCCNCCO)ccc1Cl
inactive: growth inhibition [1] -5.31% | growth inhibition [2] -3.71% | viability increase [3] -4.62% | viability [4] 78% | inhibition [5] 2.05% | RAM network inhibition [6] 1.6%

COc1ccc(CCNS(=O)(=O)c2ccc3c(c2)OCCO3)cc1OC
inactive: growth inhibition [1] -9.32% | growth inhibition [2] -3.31% | viability increase [3] -1.53% | viability [4] 89.9% | inhibition [5] 3.12% | RAM network inhibition [6] 1.02%

O=c1[nH]c(SCc2ccccc2Cl)nc2c1CCC2
inactive: growth inhibition [1] -4.46% | growth inhibition [2] -1.71% | viability increase [3] -2.17% | viability [4] 96.9% | inhibition [5] 1.91% | RAM network inhibition [6] 1.7%

C#CCN1C(=O)C(O)(CC(=O)c2ccc(OC)c(OC)c2)c2ccccc21 (stereo not given)
inactive: growth inhibition [1] 2.17% | growth inhibition [2] 0.69% | viability increase [3] -5.17% | viability [4] 48% | inhibition [5] 1.62% | RAM network inhibition [6] 1.98%

O=C(Nc1ccc(S(=O)(=O)N2CCOCC2)cc1)C1COc2ccccc2O1 (stereo not given)
inactive: growth inhibition [1] -6.88% | growth inhibition [2] -3.29% | viability increase [3] -1.63% | viability [4] 104% | inhibition [5] 0.055% | RAM network inhibition [6] 1.34%

CCOC(=O)N1CCN(C(=O)c2oc3ccc(S(=O)(=O)N4CC(C)CC(C)C4)cc3c2C)CC1 (stereo not given)
inactive: growth inhibition [1] -2.93% | growth inhibition [2] 2.18% | viability increase [3] -6.37% | viability [4] 42.5% | inhibition [5] 1.43% | RAM network inhibition [6] 4.64%

CC(Oc1ccc(Cl)cc1Cl)C(=O)NCc1ccncc1 (stereo not given)
inactive: growth inhibition [1] -10.3% | growth inhibition [2] -7.06% | viability increase [3] -4.17% | viability [4] 89.1% | inhibition [5] 1.26% | RAM network inhibition [6] 1.89%

CC(C)Cn1c(SCC(=O)NC2CCCc3ccccc32)nc(O)cc1=O (stereo not given)
inactive: growth inhibition [1] -3.38% | growth inhibition [2] 9.89% | viability increase [3] -2.62% | viability [4] 97.9% | inhibition [5] 1% | RAM network inhibition [6] 2.76%

CCOC(=O)N1CCN(C(=O)CS(=O)(=O)c2cn(Cc3ccccc3C)c3ccccc23)CC1
inactive: growth inhibition [1] -9.04% | growth inhibition [2] -6% | viability increase [3] -2.26% | viability [4] 94% | inhibition [5] 2.09% | RAM network inhibition [6] 8.81%

NC(=O)CNC1CC(=O)N(CCc2ccccc2)C1=O (stereo not given)
inactive: growth inhibition [1] 2.06% | growth inhibition [2] 4.79% | viability increase [3] -2.49% | viability [4] 98.5% | inhibition [5] 0.77% | RAM network inhibition [6] 1.69%

CCOc1ccccc1NC(=O)CSc1ccccc1
inactive: growth inhibition [1] -17.2% | growth inhibition [2] -2.58% | viability increase [3] -2.94% | viability [4] 85.8% | inhibition [5] 0.255% | RAM network inhibition [6] 2.06%

COc1cc(NC(=O)C2CC2)c(C(=O)O)cc1OC
inactive: growth inhibition [1] -3.4% | growth inhibition [2] 7.62% | viability increase [3] -2.58% | viability [4] 100% | inhibition [5] 1.68% | RAM network inhibition [6] -0.36%

CCS(=O)(=O)N1CCN(C(=O)c2cccs2)CC1
inactive: growth inhibition [1] -9.68% | growth inhibition [2] -12.3% | viability increase [3] -1.23% | viability [4] 100% | inhibition [5] 3.8% | RAM network inhibition [6] -0.05%

CN(CC1CCCO1)S(=O)(=O)c1ccc(C(=O)Nc2nc3cc4c(cc3s2)OCO4)cc1 (stereo not given)
inactive: growth inhibition [1] -9.44% | growth inhibition [2] -15.3% | viability increase [3] -4.33% | viability [4] 35.8% | inhibition [5] 2.66% | RAM network inhibition [6] 4.04%

Cc1c(C(=O)NCc2ccccn2)oc2ccc(S(=O)(=O)N3CCOCC3)cc12
inactive: growth inhibition [1] -0.375% | growth inhibition [2] -7.32% | viability increase [3] -3.28% | viability [4] 94.4% | inhibition [5] 1.13% | RAM network inhibition [6] 0.56%

COc1cc2c(cc1NC(=O)c1ccco1)CCCC2
inactive: growth inhibition [1] 3.87% | growth inhibition [2] -4.68% | viability increase [3] -6.9% | viability [4] 81.1% | inhibition [5] 2.06% | RAM network inhibition [6] 2.56%

Nc1ccc(O)c(-c2nc3ccccc3s2)c1
inactive: growth inhibition [1] 2.32% | growth inhibition [2] 5.73% | viability increase [3] -7.28% | viability [4] 32.6% | inhibition [5] 2.77% | RAM network inhibition [6] 1.92%

CC(NC(=O)c1ccccc1O)c1ccccc1 (stereo not given)
inactive: growth inhibition [1] 0.015% | growth inhibition [2] -2.42% | viability increase [3] 0.41% | viability [4] 94.1% | inhibition [5] 0.1% | RAM network inhibition [6] 0%

COc1cc2c(cc1NC(C)=O)CCCC2
inactive: growth inhibition [1] -5.3% | growth inhibition [2] -0.3% | viability increase [3] -4.13% | viability [4] 100% | inhibition [5] 1.28% | RAM network inhibition [6] 1.23%

COc1ccc(Oc2ccc(S(=O)(=O)N3CCCCC3)cc2S(=O)(=O)N2CCCCC2)cc1
inactive: growth inhibition [1] -4.96% | growth inhibition [2] -0.32% | viability increase [3] -3.43% | viability [4] 87.1% | inhibition [5] 1.56% | RAM network inhibition [6] 3.99%

O=C(NCc1ccco1)C1CCN(C(=O)Cc2ccccc2)CC1
inactive: growth inhibition [1] -8.46% | growth inhibition [2] 4.75% | viability increase [3] -3.71% | viability [4] 102% | inhibition [5] 1.32% | RAM network inhibition [6] 3.59%

Cc1cc2nc3c(c(=O)n2[nH]1)CCCC3
inactive: growth inhibition [1] -6.41% | growth inhibition [2] 0.415% | viability increase [3] -1.07% | viability [4] 105% | inhibition [5] 1.09% | RAM network inhibition [6] -0.25%
